Measurements pooled from the literature.
Target: Serine/threonine-protein kinase/endoribonuclease IRE1 (ERN1, Homo sapiens, UniProt O75460)

O=S(=O)(NC1CCC(c2cc(F)ccc2F)(S(=O)(=O)c2ccc(Cl)cc2)CC1)C(F)(F)F (stereo not shown)
remaining binding (cell-free assay, competition with immobilised ligand; 1 µM): 100%

Cc1ccc(C(=O)Nc2ccc(CN3CCN(C)CC3)c(C(F)(F)F)c2)cc1C#Cc1cnc2cccnn12
remaining activity (enzyme activity, inhibitor; 23.5 nM): 81%

Cc1ccc(C(=O)NCc2ccsc2)cc1C#Cc1cn(C(C)C)c2ncnc(N)c12
activity vs control (enzyme activity, inhibitor; 1 µM): 100%

Cc1cnc(NC2CCOCC2)nc1-n1cnc(C(=O)NC(CN)c2cc(F)cc(Cl)c2)c1 (stereo not shown)
remaining activity (enzyme activity, inhibitor, radiometric; 1 µM): 99%

CN(c1ccnc(CNc2nc(Nc3ccc4c(c3)CC(=O)N4)ncc2C(F)(F)F)n1)S(C)(=O)=O
remaining binding (cell-free assay, competition with immobilised ligand; 1 µM): 49%

Cc1cc(NC(=O)c2cccc3cc(-c4cccc5[nH]nc(N)c45)ccc23)ccc1F
activity vs control (enzyme activity, inhibitor; 0.1 µM): 87%

COc1cccc2c(NCc3ccccc3)nc(-n3c(N)nc4ccccc43)nc12
inhibition (target engagement in cells, inhibitor, chemoproteomics; 20 mM): -6.5%

O=C(Nc1cnn(-c2csc(C(=O)NC3COC3)c2)c1)Nc1ccccc1Cl
remaining activity (enzyme activity, inhibitor; 5 µM): 94.3%

COc1cc(Cl)c(C(=O)N[C@@H](CN[C@H]2CC[C@@H](N)CC2)Cc2ccc(C#N)cc2)cc1-c1ccc(CN[C@H](C)c2ccc(C)cc2)o1
remaining activity (enzyme activity, inhibitor; 1 µM): 93%

Cc1ccc(NC(=O)c2ccc(C)c(C(F)(F)F)c2)cc1C#Cc1nn(C2CCC(O)CC2)c2ncnc(N)c12 (stereo not shown)
remaining signal (cell-free assay; 10 µM): 94%

CN1CC(Oc2cnc(C#N)cc2-c2ccn3nc(NC(=O)C4CC4)cc3c2)C1
inhibition (enzyme activity, inhibitor; 1 µM): 4%

CCN1CCN(Cc2ccc(NC(=O)c3ccc(C)c(Oc4ccnc5[nH]ccc45)c3)cc2C(F)(F)F)CC1
inhibition (target engagement in cells, inhibitor, chemoproteomics; Huh-7; 10 µM): -12.6%

CCCCNc1ncc2c(-c3ccc(F)cc3)nn(C[C@H]3CC[C@H](N)CC3)c2n1
inhibition (target engagement in cells, inhibitor, chemoproteomics; 20 mM): -1.9%

Nc1ncnc2occ(-c3ccc(NC(=O)Nc4cc(C(F)(F)F)ccc4F)cc3)c12
remaining signal (cell-free assay, inhibitor; 20 µM): 16%

Cc1sc(C(=O)NC2COC2)cc1-n1cc(NC(=O)Nc2c(F)cccc2Cl)cn1
remaining activity (enzyme activity, inhibitor; 10 µM): 94.1%

CN([C@@H]1CCc2c(CC(=O)O)c3ccccc3n2C1)S(=O)(=O)c1ccc(F)cc1
remaining binding (cell-free assay, competition with immobilised ligand; 1 µM): 94%
